Compound activity from PubChem BioAssay.
SENP1 inh – SENP1 (human) catalytic domain inhibition. Q9P0U3. recombinant SENP1 catalytic domain, CyPet-SUMO1-YPet FRET cleavage. inhibition, % at 10 µM. 0.21% of 360,000 active;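 active = inhibition at least 30% at 10 µM, raw YFP signal under a set limit, fluorescence ratio 0.5 to 1.5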;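 note: 0% = enzyme with DMSO and 100% = no enzyme wells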
Target sequence (Q9P0U3 419-644 limits assumed): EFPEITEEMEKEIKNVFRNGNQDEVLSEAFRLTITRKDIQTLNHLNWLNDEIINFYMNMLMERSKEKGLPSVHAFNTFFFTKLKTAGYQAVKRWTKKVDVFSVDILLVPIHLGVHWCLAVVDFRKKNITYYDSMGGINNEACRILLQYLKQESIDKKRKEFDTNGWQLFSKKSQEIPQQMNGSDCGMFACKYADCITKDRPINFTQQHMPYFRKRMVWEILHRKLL
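Assay system: hSENP1 catalytic domain, recombinant. Amount: SENP1 enzyme, 20 pM final. Schedule: 50 min reaction, RT, dark. Technique: FRET, CFP and YFP emission. Control set: no-enzyme wells low, DMSO-plus-enzyme wells high control.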
NadD inh – NadD (S. aureus) enzyme inhibition | AID 602399 | purified NadD enzyme, colorimetric absorbance read-out | inhibition, % at 20 µM | 0.78% of 360,000 active; in the data active = inhibition above about 26%
B2AR ag – activates human beta-2 adrenergic receptor causing internalization. P07550. Am2.2-beta2AR cells, FAP receptor internalization, flow cytometry. response, % (no concentration beside the values). 0.43% of 340,000 active. AID 504454;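 active = response above a set limit, near 3 SD of response in nonfluorescent compounds, cut at about 42% in these data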
Target sequence (P07550 whole entry, looked up): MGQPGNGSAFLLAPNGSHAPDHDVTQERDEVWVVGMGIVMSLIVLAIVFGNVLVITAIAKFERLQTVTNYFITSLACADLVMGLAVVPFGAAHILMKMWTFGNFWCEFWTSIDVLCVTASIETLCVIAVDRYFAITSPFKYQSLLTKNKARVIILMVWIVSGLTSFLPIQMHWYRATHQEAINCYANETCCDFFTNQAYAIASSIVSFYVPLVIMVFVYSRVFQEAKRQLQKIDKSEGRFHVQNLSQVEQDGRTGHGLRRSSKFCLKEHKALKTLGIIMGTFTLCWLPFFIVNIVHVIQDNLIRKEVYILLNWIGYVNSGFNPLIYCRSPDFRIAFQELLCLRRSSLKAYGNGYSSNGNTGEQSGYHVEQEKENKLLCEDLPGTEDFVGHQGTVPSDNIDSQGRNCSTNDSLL
ABHD5 PLIN5 PPI – blocks binding of human ABHD5 to perilipin-5. AID 602281. inhibition, % at 4 µM. Split G. princeps luciferase complementation, luminescence, 4 h. 0.78% of 360,000 active;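 active = inhibition above the mean inhibition across every tested compound plus 3 SD, cut at about 22% in these data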;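 note: 0% = DMSO only wells and the 100% control is not disclosed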
GRK2 inh – inhibitors of human GRK2 displacing RNA aptamer | bead flow cytometry, FAM-aptamer displacement from GRK2 | inhibition of aptamer binding, % at 10 µM | 0.59% of 330,000 active;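 active = inhibition of aptamer binding above 40%, roughly 3 SD of noise, on plates passing a quality check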;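 note: median bead fluorescence of bound FAM aptamer so fluorescent compounds give negative values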
GRK2 inh confirm – human GRK2 inhibition confirmation, cherry pick 1; shares compounds with GRK2 inh; bead-bound GRK2, FAM-aptamer displacement, flow cytometry; aptamer displacement, % at 10 µM; 4% of 2,000 active; AID 504451;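 active = aptamer displacement above 40%, near three times the noise of non-fluorescent compounds, on plates passing quality checks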;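 note: negative values mostly reflect intrinsic compound fluorescence rather than true enhancement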
Aptamer quench – fluorescent aptamer quenching in GRK2 counter-screen dose response; shares compounds with GRK2 inh; Fluorescent RNA aptamer beads, flow cytometry; hits give high values; fluorescence change (kMESF span), kMESF (test concentration not listed); 110 tested, under 10 active; AID 504521;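 active = compounds whose bead fluorescence drops by more than 37 kMESF across the dose range, marking them as dye quenchers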
FAM quench CP1 – quenches fluorescent RNA aptamer, GRK2 hit artifact. 2,000 tested, under 10 active. Carboxyfluorescein RNA aptamer on beads, flow cytometry quenching; hits give low values. fluorescence response (% of DMSO), % at 10 µM. AID 504580. shares compounds with GRK2 inh;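 active = compounds that quench the bead-bound fluorescent RNA probe, cutting fluorescence to under half of the solvent control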;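 note: counterscreen run without GRK2 so only probe quenching by compound is measured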
GRK2 CP2 – human GRK2 inhibition confirmation, cherry pick 2 | AID 504782 | shares compounds with GRK2 inh | bead-bound GRK2, FAM-aptamer displacement, flow cytometry | inhibition of aptamer binding, % at 10 µM | 360 tested, under 10 active;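 active = inhibition of aptamer binding above 40%, about triple the noise seen with nonglowing compounds, on plates passing quality control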;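 note: negative values mostly come from compounds that fluoresce themselves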
FAM quench CP2 – quenches fluorescent RNA aptamer, GRK2 hit artifact. 360 tested, under 10 active. AID 588494. shares compounds with GRK2 inh. fluorescence response vs DMSO, % at 10 µM. carboxyfluorescein RNA aptamer beads, flow cytometry quenching; hits give low values;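 active = response vs DMSO under 50%, meaning signal dropped by over half, treated as fluorescence quencher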;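 note: labelled aptamer on streptavidin beads without GRK2 as a quench counter-screen; 100% = bead fluorescence of DMSO wells and lower means quenching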
FAM quench DR – counter-screen for GRK2 aptamer binding inhibitors: aptamer fluorescence quenching. shares compounds with GRK2 inh. Bead-bound FAM RNA aptamer fluorescence quenching, flow cytometry; hits give low values. fluorescence ratio to DMSO, % at 11.1 µM. 35 tested, under 10 active. AID 588496;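 active = compounds that dim the fluorescent label, raw bead signal shifting by over 33 units between lowest and highest dose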
An asterisk follows results filed as active; nt = not tested or not shown. Most compounds without a hit are left out; they make up all but 2.5% or so of the library.

SMILES | SENP1 inh | NadD inh | B2AR ag | ABHD5 PLIN5 PPI | GRK2 inh | GRK2 inh confirm | FAM quench CP1 | others
CCN(CC)S(=O)(=O)c1ccc(/C=C/C(=O)OCC(=O)Nc2cccnc2Cl)cc1 | 1 | -2 | 9 | 2 | 0 | nt | nt
C=CCSC1=C(C#N)C(c2ccccc2OCC)CC(=O)N1 (centres undefined) | -1 | -3 | -8 | -13 | 37 | 1 | 101
O=C(NC(=S)NCc1cccnc1)c1ccccc1 | 2 | -5 | -10 | 3 | 100* | nt | nt | GRK2 CP2=-35;FAM quench CP2=101
S=C(NCC1CCCO1)NC1CC1 (centres undefined) | 1 | -9 | -5 | 2 | 87* | 3 | 101
O=C(NCc1ccc(F)cc1)c1c2c(nc3ccccc13)CCC2 | -15 | 17 | 2 | 1 | 2 | nt | nt | GRK2 CP2=-16;FAM quench CP2=100
Fc1cccc(Nc2c3c(nc4ccccc24)CCC3)c1 | 0 | -6 | -6 | 8 | 0 | nt | nt | GRK2 CP2=1;FAM quench CP2=100
O=C(CCS(=O)(=O)c1ccc(Cl)cc1)Nc1nc(-c2ccncc2)cs1 | 1 | -1 | 10 | -1 | 0 | nt | nt
COc1ccc(N=C/C=C2\C=C(c3ccccc3)OC(C)(C)O2)cc1 | -19 | -1 | 29 | 2 | 0 | nt | nt
CC1C(O)=C(c2ccccc2)P(=O)(Cc2ccccc2)C1C (centres undefined) | 1 | -6 | nt | 4 | nt | nt | nt
CC(CS(=O)(=O)c1ccc2c(c1)NC(=O)CS2)C(=O)NCc1ccccc1Cl (centres undefined) | 4 | -4 | -8 | 6 | 99* | 78* | 95 | Aptamer quench=-3.2;FAM quench DR=97
COc1ccccc1OCC(=O)Nc1cc(Cl)ccc1N1CCCCC1 | -10 | 4 | -4 | -2 | 0 | nt | nt
O=C(O)c1ccccc1-c1nnc2c(Cl)cc(C(F)(F)F)cn12 | 3 | 0 | -4 | 2 | 7 | 2 | 101
CCN(C(=O)COC(=O)CNC(=O)C1CCCCC1)c1ccccc1 | 1 | -4 | -1 | 3 | nt | nt | nt
COc1ccc(NC(=O)CCS(=O)(=O)c2ccc(Br)s2)cc1 | -1 | -8 | -10 | 2 | 87* | 43* | 95 | Aptamer quench=-2.3;FAM quench DR=97
O=C(CSc1ccc2nnc(-c3cccnc3)n2n1)Nc1ccc(F)cc1 | 2 | -1 | -10 | 2 | 0 | nt | nt
Cc1ccc(Oc2nc3ccccn3c(=O)c2/C=C(\C#N)C(=O)NC2CCS(=O)(=O)C2)cc1 (centres undefined) | -34 | 0 | -7 | 10 | 75* | 1 | 92
CCOC(=O)c1c(S(=O)(=O)N2CCCCCC2)c(C)n(C)c1C | 2 | -2 | -6 | 0 | 3 | nt | nt
N#Cc1c(SCC(=O)Nc2nc3ccccc3s2)sc2c(O)cc(=O)[nH]c12 | -37 | 18 | 2 | -19 | 26 | nt | nt
O=C(NC1CCN(C(=O)c2cccc([N+](=O)[O-])c2)CC1)c1ccccc1 | 2 | -3 | 2 | 8 | 98* | 0 | 100
COc1ccc(/C(C)=N/Nc2ccc(C(=O)O)cc2)cc1OC | 1 | -1 | 0 | -1 | 4 | nt | nt
Cc1cccc(N=C2NN=C(c3ccc4c(c3)OCCO4)CS2)c1 | 1 | 16 | 9 | -11 | 0 | nt | nt
Cc1cccc(C2(c3cccc(C)c3)OC(=O)c3ccccc32)c1 | 2 | -1 | -6 | -6 | 0 | nt | nt
COc1cc(SSc2cc(OC)cc([N+](=O)[O-])c2N)c(N)c([N+](=O)[O-])c1 | 2 | 26 | 1 | -9 | 87* | -14 | 95
COc1ccc(Nc2nnc(SC(C(=O)Nc3cc(C)ccc3C)c3ccccc3)s2)cc1 (centres undefined) | 3 | 23 | 8 | -1 | 5 | nt | nt
COc1cc(/C=C/C(=O)O[C@H]2[C@H](O[C@@H]3O[C@@H](C)[C@H](O)[C@@H](O)[C@H]3O)[C@@H](O)[C@H](OCCc3ccc(O)c(OC)c3)O[C@@H]2CO)ccc1O | -37 | 4 | -4 | 1 | 1 | nt | nt
SMILES | SENP1 inh | NadD inh | B2AR ag | ABHD5 PLIN5 PPI | GRK2 inh | GRK2 inh confirm | FAM quench CP1 | others
COc1ccc(C(=O)N2N=C(c3ccc(NS(C)(=O)=O)cc3)CC2c2cccs2)cc1 (centres undefined) | -2 | -5 | 0 | -8 | 0 | nt | nt
COc1ccc(N2CCN(Cc3nc4cc(Cl)ccc4c(=O)[nH]3)CC2)cc1 | -12 | -11 | 2 | 4 | 3 | nt | nt | GRK2 CP2=5;FAM quench CP2=107
CC(C#N)(NC(=O)CN1CCN(S(=O)(=O)c2ccccc2Cl)CC1)C1CC1 (centres undefined) | -1 | 3 | -6 | 11 | 1 | nt | nt
COCCCNC(=O)C[C@H]1C[C@H](C(=O)N2CCOCC2)[C@@]2(CCC3CCCC3)c3[nH]c4cc(-c5ccco5)ccc4c3CCN2C1=O | -32 | -8 | 5 | 18 | 0 | nt | nt
COc1ccccc1NC(=O)CC1CCCC1 | 0 | 9 | -2 | -4 | 61* | -4 | 105
CCOC(=O)c1c(C)[nH]c(C(=O)COC(=O)COc2ccc(OC)cc2)c1C | 2 | -5 | 10 | -5 | 70* | 2 | 96
COc1ccc(S(=O)(=O)N2CCN(Cc3ccc(Cl)cc3)CC2)cc1 | 1 | 3 | -2 | -4 | 65* | 0 | 102
CC(C)Cc1nc2oc3c(=O)[nH]cnc3c2c2c1CCC2 | -1 | 0 | -4 | 6 | 93* | 1 | 100
CSc1ccc(S(=O)(=O)N(CC(=O)NN=C2CCN(C)CC2)c2ccc(C)cc2)cc1 | 1 | 2 | -3 | 11 | 0 | nt | nt
COc1ccc([N+](=O)[O-])cc1NC(=O)c1cccs1 | 2 | -5 | -11 | 1 | 1 | nt | nt
Cc1ccc(CSc2nnc(-c3ccc(S(=O)(=O)N4CCCC4)cc3)o2)cc1 | 2 | 8 | -2 | -2 | 59* | -2 | 95
CC1CCN(CCCNC(=O)CCNC(=O)Cn2cnc3ccccc3c2=O)CC1 | 0 | 2 | -2 | -12 | 1 | nt | nt
O=[N+]([O-])c1ccc(-c2cn3nc(-c4ccccc4)c(-c4ccccc4)nc3n2)cc1 | -38 | 5 | 4 | 5 | 42* | 28 | 107
COc1ccccc1COc1ccc2c(C)c(CC(=O)O)c(=O)oc2c1C | -21 | -2 | 0 | -4 | 2 | nt | nt
